Legend:
P388 [1] = experiment: Antitumor activity against mouse P388 cells allografted in female CDF1 mouse assessed as disease cures by measuring 30-days host survival at 50 mg/kg, ip administered daily for 9 days as Klucel suspension starting 24 hrs after tumor inoculation relative to control; format: functional; conditions: route intraperitoneal
Outline: (§1)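 P388 leukemia given as an ascitic fluid cell inoculum, ip, to mice of the strain and sex in each line. Nine daily ip doses were given in a Klucel (hydroxypropylcellulose) suspension, starting 24 h after inoculation. Read-out is median survival time as %T/C, with >125 taken as significant; a "cure" means 30-day survival.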

P388 [2] = experiment: Antitumor activity against mouse P388 cells allografted in male CDF1 mouse assessed as disease cures by measuring 30-days host survival at 25 mg/kg, ip administered daily for 9 days as Klucel suspension starting 24 hrs after tumor inoculation relative to control; format: functional; conditions: route intraperitoneal; outline: as §1
Mus musculus [3] = experiment: Toxicity in female BDF1 mouse allografted with mouse L1210 cells assessed as animal survival at 50 mg/kg, ip administered daily for 9 days as Klucel suspension starting 24 hrs after tumor inoculation measured on fifth day; format: organism-based; parameters: dose 50 mg/kg, route intraperitoneal; conditions: in vivo
Outline: (§2)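 L1210 leukemia passaged as ascitic fluid and inoculated ip. Test agent given ip as a Klucel (hydroxypropylcellulose) suspension, nine daily doses starting 24 h after tumor inoculation. Acute toxicity read as toxicity-day survivors per group (out of 6), recorded on day 5. Animal weight difference T − C was also recorded. Follows NCI screening protocols.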

P388 [4] = experiment: Antitumor activity against mouse P388 cells allografted in male CDF1 mouse assessed as disease cures by measuring 30-days host survival at 6.25 mg/kg, ip administered daily for 9 days as Klucel suspension starting 24 hrs after tumor inoculation relative to control; format: functional; conditions: route intraperitoneal; outline: as §1
Mus musculus [5] = experiment: Toxicity in female BDF1 mouse allografted with mouse L1210 cells assessed as animal survival at 200 mg/kg, ip administered daily for 9 days as Klucel suspension starting 24 hrs after tumor inoculation measured on fifth day; format: organism-based; parameters: dose 200 mg/kg, route intraperitoneal; conditions: in vivo; outline: as §2
L1210 [6] = experiment: Antileukemic activity against mouse L1210 cells allografted in female BDF1 mouse assessed as change in body weight at 100 mg/kg, ip administered daily for 9 days as Klucel suspension starting 24 hrs after tumor inoculation; format: functional; conditions: route intraperitoneal
Outline: (§3)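 Ascitic fluid carrying L1210 cells was inoculated ip. Compound was given ip as a Klucel (hydroxypropylcellulose) suspension in nine daily doses, starting 24 h after inoculation. Body-weight difference (treated minus control) was recorded on day 5. Survival was scored as %T/C of mean survival time.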

L1210 [7] = experiment: Antileukemic activity against mouse L1210 cells allografted in female BDF1 mouse assessed as host mean survival time at 100 mg/kg, ip administered daily for 9 days as Klucel suspension starting 24 hrs after tumor inoculation relative to control; format: functional; conditions: route intraperitoneal
Outline: (§4)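 L1210 leukemia given as an ascitic fluid cell inoculum, ip, to mice of the strain and sex in each line. Test material was given ip for nine daily doses starting 24 h after inoculation, in a Klucel (hydroxypropylcellulose) suspension. Read-out is mean survival time as %T/C versus controls, with >125 taken as significant.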

[8] = Cytotoxicity against human 9KB cells treated as ethanol solution; format: functional; conditions: read-out: ED50 (the source's name)
Outline: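 Compound applied as an ethanol solution; activity read out as ED50 under the general screening protocol.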

Mus musculus [9] = experiment: Toxicity in male CDF1 mouse allografted with mouse P388 cells assessed as animal survival at 12.5 mg/kg, ip administered daily for 9 days as Klucel suspension starting 24 hrs after tumor inoculation; format: organism-based; parameters: dose 12.5 mg/kg, route intraperitoneal; conditions: in vivo
Outline: (§5)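 P-388 leukemia ascitic fluid inoculated ip. Compound given ip as a suspension in Klucel (hydroxypropylcellulose), once daily for nine doses beginning 24 h post-inoculation. Acute toxicity assessed as toxicity-day survivors per group. Survival was followed up to 30 days, with 30-day survival counted as "cure". Follows NCI screening protocols.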

Mus musculus [10] = experiment: Toxicity in male CDF1 mouse allografted with mouse P388 cells assessed as animal survival at 25 mg/kg, ip administered daily for 9 days as Klucel suspension starting 24 hrs after tumor inoculation; format: organism-based; parameters: dose 25 mg/kg, route intraperitoneal; conditions: in vivo; outline: as §5
P388 [11] = experiment: Antitumor activity against mouse P388 cells allografted in female CDF1 mouse assessed as change in body weight at 200 mg/kg, ip administered daily for 9 days as Klucel suspension starting 24 hrs after tumor inoculation; format: functional; conditions: route intraperitoneal
Outline: (§6)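 Ascitic fluid carrying P388 cells was inoculated ip. Compound was given ip in nine daily doses, starting 24 h after inoculation, in Klucel (hydroxypropylcellulose) suspension or in saline with Tween-80. Body-weight difference (treated minus control) was recorded on day 5. Survival was scored as %T/C of median survival time, and 30-day survival counted as cure.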

L1210 [12] = experiment: Antileukemic activity against mouse L1210 cells allografted in female BDF1 mouse assessed as change in body weight at 200 mg/kg, ip administered daily for 9 days as Klucel suspension starting 24 hrs after tumor inoculation; format: functional; conditions: route intraperitoneal; outline: as §3
P388 [13] = experiment: Antitumor activity against mouse P388 cells allografted in male CDF1 mouse assessed as change in body weight at 12.5 mg/kg, ip administered daily for 9 days as Klucel suspension starting 24 hrs after tumor inoculation; format: functional; conditions: route intraperitoneal; outline: as §6
P388 [14] = experiment: Antitumor activity against mouse P388 cells allografted in male CDF1 mouse assessed as disease cures by measuring 30-days host survival at 12.5 mg/kg, ip administered daily for 9 days as Klucel suspension starting 24 hrs after tumor inoculation relative to control; format: functional; conditions: route intraperitoneal; outline: as §1
P388 [15] = experiment: Antitumor activity against mouse P388 cells allografted in female BDF1 mouse assessed as change in body weight at 12.5 mg/kg, ip administered daily for 9 days as Klucel suspension starting 24 hrs after tumor inoculation; format: functional; conditions: route intraperitoneal; outline: as §6
P388 [16] = experiment: Antitumor activity against mouse P388 cells allografted in female BDF1 mouse assessed as change in body weight at 6.25 mg/kg, ip administered daily for 9 days as Klucel suspension starting 24 hrs after tumor inoculation; format: functional; conditions: route intraperitoneal; outline: as §6
P388 [17] = experiment: Antitumor activity against mouse P388 cells allografted in female CDF1 mouse assessed as disease cures by measuring 30-days host survival at 100 mg/kg, ip administered daily for 9 days as Klucel suspension starting 24 hrs after tumor inoculation relative to control; format: functional; conditions: route intraperitoneal; outline: as §1
P388 [18] = experiment: Antitumor activity against mouse P388 cells allografted in male CDF1 mouse assessed as disease cures by measuring 30-days host survival at 50 mg/kg, ip administered daily for 9 days as Klucel suspension starting 24 hrs after tumor inoculation relative to control; format: functional; conditions: route intraperitoneal; outline: as §1
L1210 [19] = experiment: Antileukemic activity against mouse L1210 cells allografted in female BDF1 mouse assessed as host mean survival time at 50 mg/kg, ip administered daily for 9 days as Klucel suspension starting 24 hrs after tumor inoculation relative to control; format: functional; conditions: route intraperitoneal; outline: as §4
P388 [20] = experiment: Antitumor activity against mouse P388 cells allografted in female BDF1 mouse assessed as disease cures by measuring 30-days host survival at 25 mg/kg, ip administered daily for 9 days as Klucel suspension starting 24 hrs after tumor inoculation relative to control; format: functional; conditions: route intraperitoneal; outline: as §1
Mus musculus [21] = experiment: Toxicity in female CDF1 mouse allografted with mouse P388 cells assessed as animal survival at 50 mg/kg, ip administered daily for 9 days as Klucel suspension starting 24 hrs after tumor inoculation; format: organism-based; parameters: dose 50 mg/kg, route intraperitoneal; conditions: in vivo; outline: as §5
Mus musculus [22] = experiment: Toxicity in female BDF1 mouse allografted with mouse P388 cells assessed as animal survival at 25 mg/kg, ip administered daily for 9 days as Klucel suspension starting 24 hrs after tumor inoculation; format: organism-based; parameters: dose 25 mg/kg, route intraperitoneal; conditions: in vivo; outline: as §5
P388 [23] = experiment: Antitumor activity against mouse P388 cells allografted in female BDF1 mouse assessed as disease cures by measuring 30-days host survival at 6.25 mg/kg, ip administered daily for 9 days as Klucel suspension starting 24 hrs after tumor inoculation relative to control; format: functional; conditions: route intraperitoneal; outline: as §1

## CC(=O)OCc1c(COC(C)=O)c(-c2ccccc2)n2c1CCC2
P388 [1]
  T/C: 79%
P388 [2]
  T/C: 142%
Mus musculus [3]
  Activity: Non-toxic
P388 [4]
  T/C: 125%
Mus musculus [5]
  Activity: Toxic
L1210 [6]
  Activity: -2.3 g
L1210 [7]
  T/C: 107%
[8]
  EC50: > 100 µg/mL
Mus musculus [9]
  Activity: Non-toxic
Mus musculus [10]
  Activity: Non-toxic
P388 [11]
  Activity: 0.5 g
L1210 [12]
  Activity: -2.8 g
P388 [13]
  Activity: -0.2 g
P388 [14]
  T/C: 110%
P388 [15]
  Activity: -1.2 g
P388 [16]
  Activity: -0.4 g
P388 [17]
  T/C: 49%
P388 [18]
  T/C: 87%
L1210 [19]
  T/C: 114%
P388 [20]
  T/C: 133%
Mus musculus [21]
  Activity: Non-toxic
Mus musculus [22]
  Activity: Non-toxic
P388 [23]
  T/C: 107%

— ChEMBL document CHEMBL3244396, “Synthesis and antileukemic activity of 5-substituted 2,3-dihydro-6,7-bis(hydroxymethyl)-1H-pyrrolizine diesters” (J Med Chem, 1977)
